Tests used:
Klebsiella pneumoniae [1] = assay: Antibacterial activity against Klebsiella pneumoniae M9170 clinical isolate expressing blaOXA-GIII gene by microdilution test; assay type: functional
Outline: (§1)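 MIC by standard broth microdilution following CLSI recommendations, in Mueller Hinton broth supplemented with Ca²⁺ (20-25mg/L) and Mg²⁺ (10-12.5mg/L); peptides tested against a panel of multi-resistant clinical isolates plus ATCC reference strains.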

Klebsiella pneumoniae [2] = assay: Antibacterial activity against Klebsiella pneumoniae M9140 clinical isolate expressing blaCIT gene by microdilution test; assay type: functional; outline: as §1
Klebsiella pneumoniae [3] = assay: Antibacterial activity against Klebsiella pneumoniae PFAV3 by microdilution test; assay type: functional; outline: as §1
Acinetobacter sp. [4] = assay: Antibacterial activity against Acinetobacter sp. M7978 clinical isolate expressing blaIMP-1 gene by microdilution test; assay type: functional; outline: as §1
Acinetobacter sp. [5] = assay: Antibacterial activity against Acinetobacter sp. M5949 clinical isolate expressing blaOXA-23 and blaOXA-GVI gene by microdilution test; assay type: functional; outline: as §1
Acinetobacter sp. [6] = assay: Antibacterial activity against Acinetobacter sp. PFAV1 clinical isolate expressing blaOXA-51, blaOXA-58 and blaPER gene by microdilution test; assay type: functional; outline: as §1
Acinetobacter sp. [7] = assay: Antibacterial activity against Acinetobacter sp. M5282 clinical isolate expressing blaOXA-51 gene by microdilution test; assay type: functional; outline: as §1
Acinetobacter sp. [8] = assay: Antibacterial activity against Acinetobacter sp. M9665 clinical isolate expressing blaOXA-51 gene by microdilution test; assay type: functional; outline: as §1
Pseudomonas aeruginosa [9] = assay: Antibacterial activity against Pseudomonas aeruginosa M7525 clinical isolate expressing blaSPM gene by microdilution test; assay type: functional
Outline: (§2)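 MIC by standard broth microdilution following CLSI recommendations, in Mueller Hinton broth supplemented with Ca²⁺ (20-25 mg/L) and Mg²⁺ (10-12.5 mg/L); ATCC reference strains included in the panel.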

Pseudomonas aeruginosa [10] = assay: Antibacterial activity against Pseudomonas aeruginosa M5200 clinical isolate expressing blaVIM and blaGES-1 gene by microdilution test; assay type: functional; outline: as §2
Pseudomonas aeruginosa [11] = assay: Antibacterial activity against Pseudomonas aeruginosa M5109 clinical isolate expressing blaVIM and blaGES-1 gene by microdilution test; assay type: functional; outline: as §2
Pseudomonas aeruginosa [12] = assay: Antibacterial activity against Pseudomonas aeruginosa M7728 clinical isolate expressing blaIMP gene by microdilution test; assay type: functional; outline: as §2
Pseudomonas aeruginosa [13] = assay: Antibacterial activity against Pseudomonas aeruginosa M7723 clinical isolate expressing blaKPC-2 gene by microdilution test; assay type: functional; outline: as §2
Pseudomonas aeruginosa [14] = assay: Antibacterial activity against Pseudomonas aeruginosa M13513 clinical isolate expressing blaKPC-2 gene by microdilution test; assay type: functional; outline: as §1
Pseudomonas aeruginosa [15] = assay: Antibacterial activity against Pseudomonas aeruginosa M7907 clinical isolate expressing blaPER gene by microdilution test; assay type: functional; outline: as §2
Pseudomonas aeruginosa [16] = assay: Antibacterial activity against Pseudomonas aeruginosa ATCC 27853 by microdilution test; assay type: functional; outline: as §1
[17] = Toxicity in human RBC assessed as hemolytic activity relative to control; assay type: cell-based, Erythrocyte; conditions: red blood cells (RBC), read-out: Activity
Outline: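 Heparinized human whole blood diluted 3x in PBS and centrifuged 10 min at 1500 rpm, repeated three times. Cells resuspended to 10% (v/v), then diluted to about 0.5% (v/v). Peptides added at various concentrations for 30 min at 37 °C. Supernatant absorbance read at 550 nm. Lysis calculated against buffer (0%) and water (100%). Readings taken in triplicate and averaged.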

Enterococcus faecium [18] = assay: Antibacterial activity against Enterococcus faecium M2664 clinical isolate expressing vanA gene by microdilution test; assay type: functional; outline: as §1
Enterococcus faecium [19] = assay: Antibacterial activity against Enterococcus faecium M2481 clinical isolate expressing vanB gene by microdilution test; assay type: functional; outline: as §1
Enterococcus faecium [20] = assay: Antibacterial activity against Enterococcus faecium M2619 clinical isolate expressing vanB gene by microdilution test; assay type: functional; outline: as §1
Enterococcus faecium [21] = assay: Antibacterial activity against Enterococcus faecium PZAP95 by microdilution test; assay type: functional; outline: as §1
Enterococcus faecalis [22] = assay: Antibacterial activity against Enterococcus faecalis M6983 clinical isolate expressing vanA gene by microdilution test; assay type: functional; outline: as §1
Enterococcus faecalis [23] = assay: Antibacterial activity against Enterococcus faecalis M4449 clinical isolate expressing vanA gene by microdilution test; assay type: functional; outline: as §1
Enterococcus faecalis [24] = assay: Antibacterial activity against Enterococcus faecalis ATCC 51299 clinical isolate expressing vanB gene by microdilution test; assay type: functional; outline: as §1
Staphylococcus hominis [25] = assay: Antibacterial activity against Staphylococcus hominis M2967 clinical isolate expressing mecA gene by microdilution test; assay type: functional; outline: as §2
Staphylococcus hominis [26] = assay: Antibacterial activity against Staphylococcus hominis M2973 clinical isolate expressing mecA gene by microdilution test; assay type: functional; outline: as §2
[27] = tested on: Staphylococcus haemolyticus; assay: Antibacterial activity against Staphylococcus haemolyticus M3014 by microdilution test; assay type: functional; outline: as §2
[28] = tested on: Staphylococcus saprophyticus; assay: Antibacterial activity against Staphylococcus saprophyticus M2981 clinical isolate expressing mecA gene by microdilution test; assay type: functional; outline: as §2
[29] = tested on: Staphylococcus epidermidis; assay: Antibacterial activity against Staphylococcus epidermidis M2921 clinical isolate expressing mecA gene by microdilution test; assay type: functional; outline: as §2
[30] = tested on: Staphylococcus epidermidis; assay: Antibacterial activity against Staphylococcus epidermidis M2919 clinical isolate expressing mecA gene by microdilution test; assay type: functional; outline: as §2
Staphylococcus aureus [31] = assay: Antibacterial activity against Staphylococcus aureus M6784 clinical isolate expressing mecA gene by microdilution test; assay type: functional; outline: as §2
Staphylococcus aureus [32] = assay: Antibacterial activity against Staphylococcus aureus M4046 clinical isolate expressing mecA gene by microdilution test; assay type: functional; outline: as §2
Staphylococcus aureus [33] = assay: Antibacterial activity against Staphylococcus aureus M2832 clinical isolate expressing mecA gene by microdilution test; assay type: functional; outline: as §2
Staphylococcus aureus [34] = assay: Antibacterial activity against Staphylococcus aureus M6794 clinical isolate expressing mecA gene by microdilution test; assay type: functional; outline: as §2
Staphylococcus aureus [35] = assay: Antibacterial activity against Staphylococcus aureus M6276 clinical isolate expressing ermA and lnuA gene by microdilution test; assay type: functional; outline: as §2
Staphylococcus aureus [36] = assay: Antibacterial activity against Staphylococcus aureus P204 clinical isolate expressing ermA gene by microdilution test; assay type: functional; outline: as §2
Staphylococcus aureus [37] = assay: Antibacterial activity against Staphylococcus aureus P28 clinical isolate expressing ermA gene by microdilution test; assay type: functional; outline: as §2
Staphylococcus aureus [38] = assay: Antibacterial activity against Staphylococcus aureus ATCC 29213 by microdilution test; assay type: functional; outline: as §2
Escherichia coli [39] = assay: Antibacterial activity against Escherichia coli M5306 clinical isolate expressing blaPER-2, blaCTX-M-2 and blaTEM-1 gene by microdilution test; assay type: functional; outline: as §1
Escherichia coli [40] = assay: Antibacterial activity against Escherichia coli PLCA1 clinical isolate expressing blaCTX-M-2 and blaTEM-1 gene by microdilution test; assay type: functional; outline: as §1
Escherichia coli [41] = assay: Antibacterial activity against Escherichia coli PABC11 clinical isolate expressing blaCTX-M-2 gene by microdilution test; assay type: functional; outline: as §1
Escherichia coli [42] = assay: Antibacterial activity against Escherichia coli PCOS15 clinical isolate expressing blaPER-2 and blaTEM-1 gene by microdilution test; assay type: functional; outline: as §1
Escherichia coli [43] = assay: Antibacterial activity against Escherichia coli M7859 clinical isolate expressing blaCIT gene by microdilution test; assay type: functional; outline: as §1
Klebsiella pneumoniae [44] = assay: Antibacterial activity against Klebsiella pneumoniae M9885 clinical isolate expressing blaKPC-2 gene by microdilution test; assay type: functional; outline: as §1
Klebsiella pneumoniae [45] = assay: Antibacterial activity against Klebsiella pneumoniae M13540 clinical isolate expressing blaKPC-2 gene by microdilution test; assay type: functional; outline: as §1
Klebsiella pneumoniae [46] = assay: Antibacterial activity against Klebsiella pneumoniae M7647 clinical isolate expressing blaVIM, blaCTX-M-2, blaTEM-1 and blaSHV-1 gene by microdilution test; assay type: functional; outline: as §1
Klebsiella pneumoniae [47] = assay: Antibacterial activity against Klebsiella pneumoniae M1803 clinical isolate expressing blaPER-2, blaCTX-M-2, blaTEM-1, blaSHV and blaOXA-9 gene by microdilution test; assay type: functional; outline: as §1
Klebsiella pneumoniae [48] = assay: Antibacterial activity against Klebsiella pneumoniae M9310 clinical isolate expressing blaCTX-M-2, blaTEM-1 and blaSHV-1 gene by microdilution test; assay type: functional; outline: as §1

MIC90 (Klebsiella pneumoniae [1]): 32 µg/mL | MIC90 (Klebsiella pneumoniae [2]): 32 µg/mL | MIC90 (Klebsiella pneumoniae [3]): 128 µg/mL | MIC90 (Acinetobacter sp. [4]): 8 µg/mL | MIC90 (Acinetobacter sp. [5]): 16 µg/mL | MIC90 (Acinetobacter sp. [6]): 16 µg/mL | MIC90 (Acinetobacter sp. [7]): 8 µg/mL | MIC90 (Acinetobacter sp. [8]): 32 µg/mL | MIC90 (Pseudomonas aeruginosa [9]): 64 µg/mL | MIC90 (Pseudomonas aeruginosa [10]): 64 µg/mL | MIC90 (Pseudomonas aeruginosa [11]): 64 µg/mL | MIC90 (Pseudomonas aeruginosa [12]): 64 µg/mL | MIC90 (Pseudomonas aeruginosa [13]): 64 µg/mL | MIC90 (Pseudomonas aeruginosa [14]): 64 µg/mL | MIC90 (Pseudomonas aeruginosa [15]): 64 µg/mL | MIC90 (Pseudomonas aeruginosa [16]): 64 µg/mL | MIC90 (Enterococcus faecium [18]): 8 µg/mL | MIC90 (Enterococcus faecium [19]): 16 µg/mL | MIC90 (Enterococcus faecium [20]): 16 µg/mL | MIC90 (Enterococcus faecium [21]): 16 µg/mL | MIC90 (Enterococcus faecalis [22]): 128 µg/mL | MIC90 (Enterococcus faecalis [23]): 128 µg/mL | MIC90 (Enterococcus faecalis [24]): 256 µg/mL | MIC90 (Staphylococcus hominis [25]): 8 µg/mL | MIC90 (Staphylococcus hominis [26]): 4 µg/mL | MIC90 [28]: 8 µg/mL | MIC90 [29]: 8 µg/mL | MIC90 [30]: 16 µg/mL | MIC90 (Staphylococcus aureus [31]): 32 µg/mL | MIC90 (Staphylococcus aureus [32]): 128 µg/mL | MIC90 (Staphylococcus aureus [33]): 128 µg/mL | MIC90 (Staphylococcus aureus [34]): 64 µg/mL | MIC90 (Staphylococcus aureus [35]): 128 µg/mL | MIC90 (Staphylococcus aureus [36]): 64 µg/mL | MIC90 (Staphylococcus aureus [37]): 64 µg/mL | MIC90 (Staphylococcus aureus [38]): 64 µg/mL | MIC90 (Escherichia coli [39]): 4 µg/mL | MIC90 (Escherichia coli [40]): 64 µg/mL | MIC90 (Escherichia coli [41]): 32 µg/mL | MIC90 (Escherichia coli [42]): 64 µg/mL | MIC90 (Escherichia coli [43]): 32 µg/mL | MIC90 (Klebsiella pneumoniae [44]): 64 µg/mL | MIC90 (Klebsiella pneumoniae [45]): 16 µg/mL | MIC90 (Klebsiella pneumoniae [46]): 32 µg/mL | MIC90 (Klebsiella pneumoniae [47]): 32 µg/mL | MIC90 (Klebsiella pneumoniae [48]): 16 µg/mL
Substance: H-GLLKKWLKKWKEFKRIVGY-NH2
hemolysis [17]: 39.8% | MIC90 [27]: 8 µg/mL

Reference: ChEMBL document CHEMBL3097989, “Antimicrobial activity of de novo designed cationic peptides against multi-resistant clinical isolates” (Eur J Med Chem, 2014)
